Results collected from several papers.
Compare with care: the assays were run in different laboratories.
RORC: Nuclear receptor ROR-gamma (RORC, Homo sapiens, UniProt P51449)
polA: DNA polymerase I, thermostable (polA, Thermus aquaticus, UniProt P19821)
SIRT2: NAD-dependent protein deacetylase sirtuin-2 (SIRT2, Homo sapiens, UniProt Q8IXJ6)
CDC7: Cell division cycle 7-related protein kinase (CDC7, Homo sapiens, UniProt O00311)
Genome polyprotein protease: Genome polyprotein, protease (Hepatitis C virus genotype 1b, UniProt Q9WMX2)
SLC22A8: Organic anion transporter 3 (SLC22A8, Homo sapiens, UniProt Q8TCC7)
AMY2: Pancreatic alpha-amylase (AMY2, Sus scrofa, UniProt P00690)
Maoa: Amine oxidase [flavin-containing] A (Maoa, Rattus norvegicus, UniProt P21396)

SMILES | target | test | test system | conditions | IC50 [nM]
O=c1oc(Cl)c(Cl)c2ccccc12 | Chymotrypsinogen A (Bos taurus, UniProt P00766) | enzyme activity, inhibitor, fluorescence | – | – | 2800
CC1Cc2ccc(OCc3c(F)cccc3Cl)cc2N1S(=O)(=O)c1cccc(C(F)(F)F)c1 (centres unmarked) | RORC | ligand displacement, radioligand | – | – | 380
CCn1ncc2c1-c1cnc(N)c(c1)O[C@H](C)c1cc(F)ccc1-c1nn(C)nc1C2 | Tyrosine-protein kinase Fes/Fps (FES, Homo sapiens, UniProt P07332) | enzyme activity, inhibitor, radiometric | – | – | 258
O=S(=O)(c1ccccc1)N1CCc2ccc(OCc3c(F)cccc3Cl)cc21 | RORC | ligand displacement, radioligand | – | – | 800
CCCCCCCC/C=C\CCCCCCCC(=O)Oc1ccc2ccc(=O)oc2c1 | polA | enzyme activity, inhibitor | – | – | > 200000
CCCCCCCCCCCCNC(=S)NCCCC[C@H](NC(=O)OCc1ccccc1)C(=O)N[C@@H](Cc1c[nH]c2ccccc12)C(=O)N[C@@H](CCCCNC(=N)N)C(N)=O | SIRT2 | enzyme activity, inhibitor | – | – | 210
CN1CCN(c2ccnc(C(=O)N3CCC[C@H](C(=O)Nc4cccc(-c5ccc(C(N)=O)cc5)c4)C3)c2)CC1 | Histone lysine demethylase PHF8, PHD (PHF8, Homo sapiens, UniProt Q9UPP1) | cell-free assay, inhibitor, TR-FRET | – | – | > 100000
O=C(O)CNC(=O)C(=O)O | Lysine-specific demethylase 4D (KDM4D, Homo sapiens, UniProt Q6B0I6) | enzyme activity, inhibitor, AlphaScreen | – | – | 34000
CCCCCCCCCCCCNC(=S)NCCCC[C@H](NC(=O)OCc1ccccc1)C(=O)N[C@@H](Cc1c[nH]c2ccccc12)C(=O)N[C@@H](CCCNC(=N)N)C(N)=O | SIRT2 | enzyme activity, inhibitor | – | – | 150
O=S(=O)(c1cc(Cl)cc(Cl)c1)N1CCc2ccc(OCc3c(F)cccc3Cl)cc21 | RORC | ligand displacement, radioligand | – | – | 340
CCn1c(-c2nc3cc(C(=O)N4CCC[C@@H](N)C4)cc(OC)c3n2C)cc2cccnc21 | Muscarinic acetylcholine receptor M2 (CHRM2, Homo sapiens, UniProt P08172) | calcium signal, antagonist, fluorescence | – | – | > 15800
CC(C)[C@H](N)c1nc2cc(-c3ccnc(F)c3)sc2c(=O)[nH]1 | CDC7 | enzyme activity, inhibitor | – | – | 71.7
CCCCCCCCCCCCCC(=O)NCCCC[C@H](NS(C)(=O)=O)C(=O)N[C@H](C)C(=O)N[C@@H](CCCNC(=N)N)C(N)=O | SIRT2 | enzyme activity, inhibitor | – | – | 740
Cc1ccc(S(=O)(=O)Nc2ccccc2C(=O)Nc2nc(-c3cc(Cl)ccc3Cl)cs2)cc1 | Genome polyprotein protease | enzyme activity, inhibitor, FRET | – | – | 1200
COc1cc(N2CCN(C)CC2)ccc1Nc1ncc2c(n1)N(C)c1ccccc1C(=O)N2C | Serine/threonine-protein kinase DCLK1 (DCLK1, Homo sapiens, UniProt O15075) | enzyme activity, inhibitor, mobility shift | – | – | 16
CNC(=O)c1cc2c(Oc3ccc(NC(=O)C4(C(=O)Nc5ccc(F)cc5)CC4)cc3)ccnc2cc1OC | Ephrin type-A receptor 5 (EPHA5, Homo sapiens, UniProt P54756) | enzyme activity, inhibitor, radiometric | – | – | 29
O=S(=O)(c1ccc(F)cc1)N1CCc2ccc(OCc3c(F)cccc3Cl)cc21 | RORC | ligand displacement, radioligand | – | – | 500
CCCCC(=O)N(Cc1ccc(-c2ccccc2-c2nnn[nH]2)cc1)[C@H](C(=O)O)C(C)C | SLC22A8 | transporter uptake, inhibitor | – | – | 250
COc1cc2nccc(Oc3ccc(NC(=O)c4cc5c(n(-c6ccccc6)c4=O)CCCC5=O)nc3)c2cc1OC | Tyrosine-protein kinase FRK (FRK, Homo sapiens, UniProt P42685) | enzyme activity in cells, inhibitor, ATP luminescence | – | – | > 100
COc1ccc(S(=O)(=O)N/N=C2\C(=O)Nc3ccc([N+](=O)[O-])cc32)cc1 | AMY2 | enzyme activity, inhibitor | – | – | 8200
O=C1OC[C@H]2OC(O)[C@H](O)[C@@H](O)[C@@H]2OC(=O)c2cc(O)c(O)c(O)c2-c2c(O)c(O)c3oc(=O)c4c(c(O)c(O)c5oc(=O)c2c3c54)-c2c1cc(O)c(O)c2O (mixture of isomers) | Genome polyprotein protease | enzyme activity, inhibitor, fluorescence | – | – | < 100
COc1cccnc1COc1ccc2c(c1)N(S(=O)(=O)c1cccc(C(F)(F)F)c1)CC2 | RORC | ligand displacement, radioligand | – | – | 85

SMILES | target | test | test system | conditions | IC50 [nM]
CC(C)C[C@H](NC(=O)[C@H](Cc1ccccc1)NC(=O)[C@@H](N)Cc1ccc(O)cc1)C(=O)N[C@@H](Cc1ccccc1)C(=O)N[C@@H](CCCNC(=N)N)C(=O)N1CCC[C@H]1C(=O)N[C@@H](CCCNC(=N)N)C(=O)N[C@@H](CC(N)=O)C(N)=O | Neuromedin-U receptor 1 (Mus musculus, UniProt O55040) | ligand displacement, radioligand | – | – | 0.38
O=C1Nc2ccc(Cl)cc2/C1=N/NS(=O)(=O)c1ccc(Br)cc1 | AMY2 | enzyme activity, inhibitor | – | – | 12800
CCCCCCCCCCCCCC(=S)NCCCC[C@H](NC(=O)OCc1ccccc1)C(=O)N[C@@H](Cc1c[nH]c2ccccc12)C(=O)NC(C)C | SIRT2 | enzyme activity, inhibitor | – | – | 1200
CC(C)[C@H](N)c1nc2cc(N3CCNCC3)sc2c(=O)[nH]1 | CDC7 | enzyme activity, inhibitor | – | – | > 10000
O=S(=O)(c1cccc(-c2ccccc2)c1)N1CCc2ccc(OCc3c(F)cccc3Cl)cc21 | RORC | ligand displacement, radioligand | – | – | 250
CN(C(=O)n1cnc(-c2ccc[n+]([O-])c2)c1)C1CCCCC1 | SLC22A8 | transporter uptake, inhibitor | HEK293 | – | > 33300
CC(C)[C@@H](N)c1nc2cc(-c3ccncc3F)sc2c(=O)[nH]1 | CDC7 | enzyme activity, inhibitor | – | – | 1470
COc1ccc2cc(C=NN=C3CS(=O)(=O)N(C)c4ccccc43)c(Cl)nc2c1 | Maoa | enzyme activity, inhibitor, fluorescence | – | – | 3430
O=S(=O)(c1cc(C(F)(F)F)ccn1)N1CCc2ccc(OCc3c(F)cccc3Cl)cc21 | RORC | ligand displacement, radioligand | – | – | 180
O=C1Nc2ccccc2/C1=N/NS(=O)(=O)c1ccc(Cl)cc1 | AMY2 | enzyme activity, inhibitor | – | – | 3700
O=C(O)C1=CC(=C(c2ccc(O)c(C(=O)O)c2)c2ccc(O)c(C(=O)O)c2)C=CC1=O | Flap endonuclease 1 (Homo sapiens, UniProt P39748) | enzyme activity, inhibitor | – | with preincubation | 540
CCCCCCCCCCCCNC(=S)NCCCC[C@H](NC(=O)OCc1ccccc1)C(=O)N[C@@H](C)C(=O)N[C@@H](CCCNC(=N)N)C(N)=O | SIRT2 | enzyme activity, inhibitor | – | – | 140
OC[C@@H]1[C@@H](O)[C@H](O)[C@@H](O)[C@@H]2O[C@H]12 | Beta-glucosidase (GBA2, Homo sapiens, UniProt Q9HCG7) | enzyme activity, inhibitor | – | pH 8, lysate | 5350
CCCCCCCCCCCCCCCCCC(=O)Oc1ccc2ccc(=O)oc2c1 | polA | enzyme activity, inhibitor | – | – | > 200000
Cc1cnc(-c2ccc(-c3ccc(NC(=O)Nc4c(F)cc(F)cc4F)cc3F)c3c2C(=O)NC3)[nH]1 | Myosin-IIIb (MYO3B, Homo sapiens, UniProt Q8WXR4) | enzyme activity, inhibitor | – | – | 4.2
CC(=NN=C1CS(=O)(=O)N(C)c2ccccc21)c1ccc(C)s1 | Maoa | enzyme activity, inhibitor, fluorescence | – | – | 1270
CCNC(=O)[C@H](CCCNC(=N)CCl)NC(=O)c1ccccc1 | Protein-arginine deiminase type-3 (PADI3, Homo sapiens, UniProt Q9ULW8) | enzyme activity, inhibitor | – | – | 26000
CCCN1CCN(c2ccc(-c3cncc(Cl)c3N3CCC4(CCNC4=O)CC3)cc2)CC1 | Cyclin-dependent kinase 19, with cyclin C (CDK19, Homo sapiens, UniProt Q9BWU1) | ligand displacement | – | – | 7
COc1ccc(Cl)cc1COc1ccc2c(c1)N(S(=O)(=O)c1cccc(C(F)(F)F)c1)CC2 | RORC | ligand displacement, radioligand | – | – | 170
CC(=O)Oc1ccccc1C(=O)Nc1ncc([N+](=O)[O-])s1 | SLC22A8 | transporter uptake, inhibitor | – | – | 154
CCCCCCCCCCCCNC(=S)NCCCC[C@H](NC(=O)OCc1ccccc1)C(=O)N[C@@H](Cc1c[nH]c2ccccc12)C(=O)N[C@@H](CCCCN)C(N)=O | SIRT2 | enzyme activity, inhibitor | – | – | 220
c1cnc(OC2CCNCC2)c(-c2nc(Cc3cccc4ncccc34)no2)c1 | Glycylpeptide N-tetradecanoyltransferase (Plasmodium falciparum, UniProt Q9U419) | enzyme activity, inhibitor, fluorescence | – | – | 3.5
